# Assay outcomes as filed in PubChem.
# KCNK9 block: human KCNK9 channel inhibition; HEK293 KCNK9, FluxOR thallium flux fluorescence; hits give low values; B-score at 10 µM; 1.2% of 310,000 active; AID 488922;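 active = ratio B-score over 3 SD below the library mean, with starting fluorescence within 5 SD of its mean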;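 note: negative B-score means less thallium flux so channel inhibition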
# hERG rescue: shields human hERG channel from block by proarrhythmic agents | 0.51% of 310,000 active | CHO-hERG, FluxOR thallium flux, dofetilide IC70 present | Q12809 | activation (rescue from dofetilide block), less the hit threshold, % at 10 µM | AID 1511;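 active = activation above the mean of controls blocked by dofetilide plus 5 SD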;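 note: thallium influx through hERG after potassium depolarization seen as dye fluorescence rise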
# KCNQ1 pot: potentiators or activators of human KCNQ1 potassium channel; P51787; CHO-K1 KCNQ1, thallium flux FluxOR fluorescence; hits give high values; B-score at 10 µM; 0.35% of 310,000 active; AID 2648;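 active = fluorescence ratio B-score, a plate-corrected score, at least three library SD, with initial intensity B-score within 5 SD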
#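 Doses: Single concentration per compound, DMSO matched to controls | Test system: KCNQ1-transfected CHO-K1 cells | Timing: 90 min dye loading and 20 min compound exposure, both at room temperature | Measured by: Kinetic FluxOR thallium fluorescence, 10-s 1-Hz baseline, 110-s post-stimulus read | Medium: Assay buffer with matched DMSO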
# KCNQ1 block: inhibitors of human KCNQ1 potassium channel | P51787 | CHO-K1 KCNQ1, FluxOR thallium flux fluorescence; hits give high values | B-score at 10 µM | 1.3% of 310,000 active | AID 2642;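 active = compounds whose thallium flux B-score, printed positive for inhibition, exceeds three library SD while starting fluorescence stays within three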;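 note: channel opened by potassium depolarization with thallium stimulus after 20 min compound exposure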
# KCNK3 block: human KCNK3 channel inhibition, primary screen. B-score at 10 µM. 0.84% of 340,000 active. CHO-KCNK3 thallium flux, FluxOR fluorescence; hits give low values. O14649;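 active = B-score under library mean minus 4 SD, starting fluorescence ratio at most library mean plus 5 SD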;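 note: more negative B-score means stronger inhibition of thallium flux through KCNK3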
# Target sequence (O14649 whole entry, looked up): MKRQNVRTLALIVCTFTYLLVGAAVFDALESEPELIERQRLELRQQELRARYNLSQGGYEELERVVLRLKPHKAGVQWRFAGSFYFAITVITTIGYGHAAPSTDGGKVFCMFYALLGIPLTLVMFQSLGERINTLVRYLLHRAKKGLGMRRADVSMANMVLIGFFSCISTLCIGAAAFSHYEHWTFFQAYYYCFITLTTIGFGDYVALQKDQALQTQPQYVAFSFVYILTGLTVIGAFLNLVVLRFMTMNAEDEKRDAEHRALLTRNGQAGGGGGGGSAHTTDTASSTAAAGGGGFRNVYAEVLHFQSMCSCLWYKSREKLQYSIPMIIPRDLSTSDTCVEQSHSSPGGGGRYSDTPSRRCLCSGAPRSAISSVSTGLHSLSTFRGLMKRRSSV
# KCNK9 block conf: human KCNK9 inhibitor confirmation | shares compounds with KCNK9 block | HEK293 KCNK9 cells, FluxOR thallium flux fluorescence | inhibition, % at 10 µM | 43% of 4,900 active | AID 492992;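 active = thallium signal inhibited by more than 5 SD of the compound-free buffer control wells, on both duplicate plates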;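 note: 0% = assay buffer control wells without compound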
# Kir21 sel: mouse Kir2.1 off-target activity of KCNK9 modulators. inhibition, % at 10 µM. shares compounds with KCNK9 block. Kir2.1 cells, FluxOR thallium flux fluorescence. AID 492993. 4% of 4,900 active;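 active = thallium signal drop more than 5 SD beyond the mean of the no-compound control wells, seen in both duplicate plates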;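 note: signal is fluorescence rise after thallium addition divided by baseline fluorescence; plate controls were assay buffer only for no effect and full block by chlorpromazine control for full effect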
# HEK293 Tl ctr: second check of KCNK9 modulator effects in non-induced HEK293 cells; FluxOR thallium flux; shares compounds with KCNK9 block; inhibition, % at 10 µM; 40% of 4,900 active;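 active = thallium signal drop beyond 5 SD of the untreated control mean, on both duplicate plates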;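 note: plate controls were buffer only IC0 wells for no effect and SID17386958 at its maximal inhibitory level for full effect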
# * marks the source's active call; other numbers are inactive results; i = inactive; nt = no result given. This is a sample that favours compounds with a hit; in the whole collection about 3.1% have one here.
SMILES,KCNK9 block,hERG rescue,KCNQ1 pot,KCNQ1 block,KCNK3 block,KCNK9 block conf,Kir21 sel,HEK293 Tl ctr
COc1cccc(CN(C)C(=O)c2ccc(Oc3ccccc3)cc2)c1OC,i,-10,i,i,i,i,i,i
Cc1noc(N)c1C(=O)Nc1ccccc1F,-9.5*,-6,i,i,i,i,i,i
FC(F)(F)c1ccc(/C=N/N2CCN(Cc3cccc4ccccc34)CC2)cc1,i,-14,i,i,i,nt,nt,nt
C[C@H]1CN([C@@H](C)CO)C(=O)c2cccc(NC(=O)C3CC3)c2O[C@H]1CN(C)CC1CCCCC1,nt,nt,nt,nt,i,nt,nt,nt
C=CC(C)(C)O[C@@H]1O[C@H](CO)[C@@H](O)[C@H](O)[C@H]1O,nt,nt,nt,nt,i,nt,nt,nt
C=CCOC(=O)C1=C(C)NC(SCC(=O)Nc2ccccc2)=C(C#N)C1c1ccco1 (stereo not given),i,-10,i,i,i,nt,nt,nt
Cc1ccc(-c2nc(C3CCN(S(=O)(=O)c4ccc(C(C)(C)C)cc4)CC3)no2)cc1,i,-7,i,i,i,i,i,i
CC1CCC(C(O)(C(=O)O)C2CCCCC2)CC1C (stereo not given),nt,nt,nt,nt,i,nt,nt,nt
Cc1nc2ccc(S(=O)(=O)Nc3cc(-c4nc5cccnc5s4)ccc3C)cc2s1,i,-17,i,i,i,nt,nt,nt
CCC1C(=NO)C(CC)C(c2ccccc2)NC1c1ccccc1 (stereo not given),i,-11,i,i,i,i,i,i
CCc1nnc(NC(=O)C2=CCN(S(=O)(=O)c3ccc(F)cc3)CC2)s1,i,-8,i,i,i,nt,nt,nt
CCn1nc(C)c(/C=N/NC(=O)c2ccc3c(c2)c(C)c(C)n3Cc2ccccc2)c1C,-15*,-1,i,i,i,54%*,i,28%*
CCOc1c2ccc(C(=O)NCC34CC5CC(CC(C5)C3)C4)cc2nn1CC,i,-11,i,i,i,nt,nt,nt
COc1ccc2oc(C(=O)OCC(=O)N(Cc3ccccc3)C(C)(C)C)c(C)c2c1,i,-18,i,i,i,nt,nt,nt
Cc1oc(-c2cccs2)nc1CN1CCC(c2ccccc2)CC1,i,-11,i,i,i,i,i,i
CCOC(=O)C1=CN(Cc2cccc(F)c2)S(=O)(=O)N(CC)C1CCc1ccccc1 (stereo not given),nt,nt,nt,nt,i,nt,nt,nt
CN(C)C(=N)c1n[nH]nc1SCc1ccc(Cl)c(Cl)c1,i,-11,i,i,i,nt,nt,nt
O=C(CCc1ccccc1)n1nc(-c2ccccc2)nc1NCc1ccco1,-8.4*,-9,i,i,i,i,i,33%*
CCOc1ccc(C(=O)NCC(=O)Nc2ncccc2C)cc1OCC,i,-6,i,i,i,51%*,i,i
O=C(CSCc1ccc(Br)cc1)NCCc1ccccc1,i,-9,i,i,i,i,i,i
COc1ccc(NCc2ccsc2)cc1,i,-3,i,i,i,nt,nt,nt
COc1ccc(OC)c(NC(=O)C(Sc2ccccc2)c2ccccc2)c1 (stereo not given),-11*,-8,i,i,i,58%*,i,46%*
Cc1ccccc1Cn1nc(C)c(NC(=O)c2noc3c2CCc2ccccc2-3)c1C,i,-12,i,i,i,i,i,i
CCc1ccc(NC(=S)N(CCN2CCCCC2)Cc2ccco2)cc1,-8.8*,-12,i,i,i,41%*,i,40%*
O=C(c1ccc(-c2ccc([N+](=O)[O-])cc2)o1)N1CCN(S(=O)(=O)c2cccs2)CC1,nt,nt,nt,nt,i,nt,nt,nt
SMILES,KCNK9 block,hERG rescue,KCNQ1 pot,KCNQ1 block,KCNK3 block,KCNK9 block conf,Kir21 sel,HEK293 Tl ctr
Cc1cccc(NC(=S)N/N=C2/CCCCc3ccccc32)c1,i,5.8*,i,i,i,i,i,i
N#Cc1ccc(-c2ccc(OCC(=O)NCCc3ccccc3)cc2)cc1,i,-7,i,i,i,nt,nt,nt
Cc1ccccc1C(=NC(=O)c1ccccc1)c1ccccc1,-10*,-10,i,i,i,47%*,i,46%*
COc1cc(CN2CCN(c3ccccc3F)CC2)c([N+](=O)[O-])cc1OC,i,-11,i,i,i,nt,nt,nt
CCN(CC)C(=O)COC(=O)C1=NN(c2cc(C)ccc2C)C(=O)CC1,i,-8,i,i,i,nt,nt,nt
COc1ccc(CN2CCN(CCSc3ccc(C)cc3)CC2)c(OC)c1OC,i,-2,i,i,i,i,i,i
COc1ccc(CCNC(=O)c2cc(C(=O)c3cc(C)ccc3O)cn(CCc3ccc(OC)cc3)c2=O)cc1,i,-33,i,i,i,nt,nt,nt
COc1ccc(Cl)cc1NC(=O)CN(C)C(=O)CCc1nc2ccccc2c(=O)[nH]1,nt,nt,nt,nt,i,nt,nt,nt
Cc1ccc(-c2nc(S(=O)(=O)c3ccccc3)c(SCC(=O)NCC3CCCO3)o2)cc1 (stereo not given),i,-7,i,i,i,nt,nt,nt
O=C(CC(Nc1ccccc1)c1ccc(F)cc1)c1ccccc1 (stereo not given),-9.7*,-14,i,i,i,60%*,i,42%*
O=C(Nc1ccc2nccnc2c1)Nc1ccccc1Cl,i,-9,i,i,i,nt,nt,nt
CC(C)(C)n1cnc2cc(NC(=O)c3ccc(Cl)cc3)ccc21,i,-4,i,i,i,nt,nt,nt
COc1cc(/C=N/Nc2nc(Nc3ccccc3)nc(-n3nc(C)cc3C)n2)cc(OC)c1OC,-9.4*,-31,i,8*,i,46%*,i,i
COC(=O)CC1C(=O)NCCN1C(=S)NC(=O)c1sc2ccccc2c1Cl (stereo not given),i,0,i,i,i,nt,nt,nt
N#Cc1ccccc1Sc1ccccc1C(=O)OCC(=O)NC12CC3CC(CC(C3)C1)C2,-8.5*,-6,i,i,i,48%*,i,30%*
CN(C)CCCN(C(=O)c1ccc(C(=O)c2ccccc2)cc1)c1nc2c(F)cccc2s1,i,-16,i,i,i,i,i,i
Fc1ccc(CNC(=S)Nc2ccc(Cl)cc2)cc1,i,-6,i,i,i,nt,nt,nt
Cc1ccc(Cl)cc1NC(=O)CNC(=O)N1CC(=O)Nc2ccccc21,i,-6,i,i,i,nt,nt,nt
